Results as given in ChEMBL document CHEMBL3232816, “Substituted E-3-(3-indolylmethylene)1,3-dihydroindol-2-ones with antiproliferative activity. Study of the effects on HL-60 leukemia cells” (2014).

Columns and labels:
Type in all cases: functional
[1] = Cytotoxicity against human leukemia cells after 48 hrs; settings: for GI50 / TGI: Leukemia cell
Summary of the method: (§1)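 NCI 60-line panel. Compounds were dissolved in DMSO and tested at five 10-fold dilutions, the highest 10^-4 M (10^-3 M where footnoted), over 48 h of incubation. The readouts were GI50, TGI and LC50 in μM, with the panel mean also given. Only compounds passing a 10^-5 M single-dose prescreen were tested; some were repeated and averaged over two experiments.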

[2] = Cytotoxicity against human NSCLC cells after 48 hrs; summary of the method: as §1
[3] = Cytotoxicity against human colon cancer cells after 48 hrs; settings: Cancer cell lines; for CC50: read-out: LC50 (the source's name); summary of the method: as §1
[4] = Cytotoxicity against human melanoma cells after 48 hrs; settings: Melanoma cell; summary of the method: as §1
[5] = Cytotoxicity against human ovarian cancer cells after 48 hrs; settings: Cancer cell lines; summary of the method: as §1
[6] = Cytotoxicity against human renal cancer cells after 48 hrs; settings: Cancer cell lines; summary of the method: as §1
[7] = Cytotoxicity against human prostate cancer cells after 48 hrs; settings: Cancer cell lines; for CC50: read-out: LC50 (the source's name); summary of the method: as §1
[8] = Cytotoxicity against human breast cancer cells after 48 hrs; settings: Cancer cell lines; for CC50: read-out: LC50 (the source's name); summary of the method: as §1
[9] = Cytotoxicity against human CNS cancer cells after 48 hrs; settings: Cancer cell lines; for CC50: read-out: LC50 (the source's name); summary of the method: as §1

| Structure (SMILES) | GI50 [1] | TGI [1] | GI50 [2] | TGI [2] | GI50 [3] | TGI [3] | CC50 [3] | GI50 [4] | LC50 [4] | TGI [4] | GI50 [5] | TGI [5] | GI50 [6] | TGI [6] | GI50 [7] | TGI [7] | GI50 [8] | TGI [8] | GI50 [9] | TGI [9] | also measured |
| --- | --- | --- | --- | --- | --- | --- | --- | --- | --- | --- | --- | --- | --- | --- | --- | --- | --- | --- | --- | --- | --- |
| COc1cc2c(c(OC)c1OC)/C(=C\c1c(Cl)[nH]c3ccccc13)C(=O)N2 | 0.55 µM | 7.08 µM | 1.86 µM | 9.12 µM | 1.29 µM | 4.27 µM | 18.2 µM | 1.86 µM | 30.9 µM | 6.61 µM | 1.51 µM | 9.77 µM | 1.35 µM | 5.37 µM | 1.17 µM | 5.5 µM | 1.62 µM | 8.13 µM | 1.58 µM | 6.31 µM | LC50 (concentration giving 50% net cell kill) [1]: 42.7 µM; LC50 [2]: 67.6 µM; LC50 [5]: 77.6 µM; LC50 [6]: 36.3 µM; CC50 [8]: 66.1 µM; CC50 [9]: 35.5 µM |
| O=C1/C(=C/c2c(Cl)[nH]c3ccccc23)c2ccccc2N1Cc1ccccc1 | 2.95 µM | 21.4 µM | 6.61 µM | 85.1 µM | 4.17 µM | 79.4 µM | – | 5.13 µM | – | 61.7 µM | 9.12 µM | 79.4 µM | 5.25 µM | 77.6 µM | 6.17 µM | – | 4.17 µM | 56.2 µM | 4.9 µM | 69.2 µM | – |
| O=C1Nc2ccccc2/C1=C\c1c(Cl)n(CCCc2ccccc2)c2ccccc12 | 8.91 µM | 50.1 µM | 14.1 µM | 72.4 µM | 12 µM | 60.3 µM | – | 13.8 µM | – | 67.6 µM | 12 µM | 72.4 µM | 13.8 µM | 67.6 µM | 19.1 µM | – | 10 µM | 72.4 µM | 16.6 µM | 75.9 µM | – |
| COc1ccc2c(c1)/C(=C\c1c(Cl)n(Cc3cc(OC)c(OC)c(OC)c3)c3cc(C)c(OC)cc13)C(=O)N2 | 6.17 µM | 77.6 µM | 20.4 µM | 97.7 µM | 11 µM | 85.1 µM | – | 14.8 µM | – | 75.9 µM | 33.1 µM | – | 29.5 µM | – | 14.5 µM | 95.5 µM | 10.2 µM | 57.5 µM | 16.2 µM | 75.9 µM | – |
| COc1cc2c(/C=C3/C(=O)Nc4ccc(Cl)cc43)c(Cl)n(Cc3cc(OC)c(OC)c(OC)c3)c2cc1C | 1.86 µM | 4.79 µM | 2.29 µM | 5.89 µM | 2.19 µM | 5.62 µM | 29.5 µM | 2.29 µM | 17.8 µM | 5.75 µM | 3.72 µM | 13.8 µM | 2.95 µM | 7.24 µM | 1.78 µM | 3.89 µM | 2.09 µM | 5.5 µM | 2.34 µM | 6.03 µM | LC50 (concentration giving 50% net cell kill) [1]: 15.8 µM; LC50 [2]: 16.2 µM; LC50 [5]: 39.8 µM; LC50 [6]: 18.6 µM; CC50 [7]: 8.91 µM; CC50 [8]: 22.4 µM; CC50 [9]: 23.4 µM |
| COc1ccc(OC)c2c1NC(=O)/C2=C/c1c(Cl)[nH]c2ccccc12 | 1.51 µM | 56.2 µM | 3.55 µM | 22.4 µM | 2.24 µM | 8.91 µM | 33.9 µM | 3.39 µM | 46.8 µM | 16.2 µM | 2.51 µM | 15.1 µM | 3.39 µM | 16.2 µM | 3.47 µM | 19.9 µM | 1.62 µM | 12.6 µM | 2.75 µM | 13.5 µM | LC50 [2]: 74.1 µM; LC50 [5]: 41.7 µM; LC50 [6]: 53.7 µM; CC50 [7]: 51.3 µM; CC50 [8]: 64.6 µM; CC50 [9]: 44.7 µM |
| O=C1Nc2ccccc2/C1=C\c1c(Cl)n(Cc2ccccc2)c2ccccc12 | 3.63 µM | 21.4 µM | 14.8 µM | 57.5 µM | 19.9 µM | 60.3 µM | 95.5 µM | 8.91 µM | 87.1 µM | 32.4 µM | 20.9 µM | 66.1 µM | 20.4 µM | 70.8 µM | 20.4 µM | 55 µM | 12.9 µM | 64.6 µM | 16.6 µM | 47.9 µM | LC50 (concentration giving 50% net cell kill) [1]: 75.9 µM; LC50 [5]: 95.5 µM; CC50 [9]: 93.3 µM |
